Laboratory results published in ChEMBL document CHEMBL4414612, “Synthesis and Pharmacological Evaluation of 1-Phenyl-3-Thiophenylurea Derivatives as Cannabinoid Type-1 Receptor Allosteric Modulators” (J Med Chem, 2019).

Experiments:
Cannabinoid receptor 2 [1] = target: T1, Cannabinoid receptor 2 (Homo sapiens, UniProt P34972); experiment: (§1) Antagonist activity at human CB2 receptor expressed in CHO cells co-expressing Galpha16 assessed as inhibition of EC80 CP55,940-induced calcium mobilization preincubated for 15 mins followed by […] addition measured at 1 sec interval for 90 secs by calcium-5 dye based FLIPR assay; type: functional, cell-based
Outline: (§2)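 CB2 antagonist mode in stable human CB2-CHO-RD-HGA16 cells. Cells were dye-loaded, then pretreated with compound for 15 min at 37 °C. CP55,940 was added at its EC80 at the 10 s point, and calcium fluorescence was recorded every 1 s over 90 s.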

Cannabinoid receptor 2 [2] = target: T1, Cannabinoid receptor 2; experiment: Agonist activity at human CB2 receptor expressed in CHO cells co-expressing Galpha16 assessed as increase in calcium mobilization at 10 uM measured at 1 sec interval for 90 secs by calcium-5 dye based FLIPR assay relative to CP55,940; type: functional, cell-based
Cannabinoid receptor 2 [3] = target: T1, Cannabinoid receptor 2; experiment: as §1, with “mobilization at 10 uM” for “mobilization”, “assay relative to CP55,940” for “assay”; type: functional, cell-based; outline: as §2
Cannabinoid receptor 1 [4] = target: T2, Cannabinoid receptor 1 (Homo sapiens, UniProt P21554); experiment: Inverse agonist activity at human CB1 receptor expressed in HEK293 cell membranes assessed as suppression of [35S]GTPgammaS binding at 10 uM incubated for 60 mins by scintillation counting method; conditions: hek293, 1 h
Outline: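 Inverse agonism on human CB1-HEK293 membranes: compounds were incubated 60 min with 0.1 nM [35S]GTPγS and 30 µM GDP, with no CP55,940 present. Buffer was Tris/MgCl2/EGTA pH 7.4 with 0.5% BSA, at 30 °C. Binding was read by filtration and scintillation counting and normalized to basal (vehicle = 0%).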

Cannabinoid receptor 1 [5] = target: T2, Cannabinoid receptor 1; experiment: Agonist activity at human CB1 receptor expressed in CHO-RD-HGA16 cells co-expressing Galpha16 assessed as suppression stimulation of calcium mobilization incubated for 45 mins by Calcium 5 dye based FLIPR assay relative to CP55,940; type: functional, cell-based
Outline: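 CHO-RD-HGA16 cells stably expressing human CB1 (with Galpha16), plated overnight and loaded with Calcium 5 dye for 45 min at 37 °C. […] Compound was added by the FLIPR Tetra at the 10 s point as a single concentration, and fluorescence (485/525 nm) was read every 1 s for 90 s. RFU were expressed as % of CP55,940 Emax.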

Cannabinoid receptor 1 [6] = target: T2, Cannabinoid receptor 1; experiment: Allosteric modulator activity at human CB1 receptor expressed in CHO-RD-HGA16 cells co-expressing Galpha16 assessed as suppression of 100 nM CP55,940-induced calcium mobilization pre-incubated for 15 mins by Calcium 5 dye based FLIPR assay; type: functional, cell-based
Cannabinoid receptor 1 [7] = target: T2, Cannabinoid receptor 1; experiment: Allosteric modulator activity at human CB1 receptor expressed in HEK293 cell membranes assessed as suppression of 100 nM CP55,940-induced [35S]GTPgammaS binding incubated for 60 mins by scintillation counting method; type: functional
Cannabinoid receptor 1 [8] = target: T3, Cannabinoid receptor 1 (Mus musculus, UniProt P47746); experiment: Allosteric modulator activity at CB1 receptor in mouse cerebellar membranes assessed as suppression of 100 nM CP55,940-induced [35S]GTPgammaS binding incubated for 60 mins by scintillation counting method; type: functional, cell membranes, Cerebellum, Membrane
[9] = Half life in rat liver microsomes; type: ADME, Microsome
Outline: (§3)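 Rat liver microsomes (0.5 mg/mL protein) in 100 mM potassium phosphate pH 7.4 at 37 °C with 1 mM NADPH. Samples were taken at 0, 5, 15, 30 and 45 min, quenched with cold acetonitrile containing internal standards, and analysed by LC/MS/MS. Half-life and clearance were calculated; two independent experiments in duplicate.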

Cannabinoid receptor 1 [10] = target: T3, Cannabinoid receptor 1; experiment: Allosteric antagonist activity at mouse CB1 receptor by GTPgammaS assay; type: functional
Outline: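 Cerebellar membranes from male ICR mice (6-8 weeks), preincubated 10 min with adenosine deaminase (3 units/ml) in Tris/MgCl2/EGTA buffer, pH 7.4. Membranes (10 µg) pre-equilibrated 30 min with modulator, CP55,940 (100 nM; some also at 1 µM), 30 µM GDP and 0.5% BSA, then 0.1 nM [35S]GTPγS for 60 min at 30 °C.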

Cannabinoid receptor 1 [11] = target: T3, Cannabinoid receptor 1; experiment: Allosteric modulator activity at CB1 receptor in mouse cerebellar membranes assessed as suppression of 1 uM CP55,940-induced [35S]GTPgammaS binding incubated for 60 mins by scintillation counting method; type: functional, cell membranes, Cerebellum, Membrane
[12] = Half life in rat liver microsomes in presence of NADPH by LC-MS/MS analysis; type: ADME, Microsome; conditions: liver microsomes; outline: as §3
[13] = Clearance in rat liver microsomes in presence of NADPH incubated up to 45 mins by LC-MS/MS analysis; type: ADME, Microsome; conditions: liver microsomes, read-out: CLH; outline: as §3
[14] = Kinetic solubility in phosphate buffer at 400 uM incubated for 2 hrs by LC-MS/MS analysis; type: physicochemical; conditions: read-out: Kinetic_solubility
Outline: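 A 20 mM DMSO stock was diluted into phosphate buffer to a targeted 400 µM and vortexed 2 h at room temperature. Three independent experiments in duplicate.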

[15] = Apparent permeability from apical to basolateral side in MDCK-MDR1 cells incubated up to 90 mins by LC-MS/MS analysis; type: ADME, cell-based, Canis lupus familiaris; conditions: dog
Outline: (§4)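 MDCK-MDR1 cells were grown 3 days on Transwell supports and preincubated 30 min at 37 °C in HBSS with 10 mM HEPES and 0.25% BSA, pH 7.4, with TEER checked. Test article (10 µM) was added to the apical (A-to-B) or basolateral (B-to-A) donor side at 37 °C with light agitation. Receiver samples were taken at 30, 60 and 90 min for LC-MS/MS. Papp = (dQ/dt)/(A·Ci·60).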

[16] = Apparent permeability from basolateral to apical side in MDCK-MDR1 cells incubated up to 90 mins by LC-MS/MS analysis; type: ADME, cell-based, Canis lupus familiaris; conditions: dog; outline: as §4
Cannabinoid receptor 1 [17] = target: T2, Cannabinoid receptor 1; experiment: Displacement of [3H]CP55,940 from human CB1 receptor

T3 sequence (P47746 whole entry): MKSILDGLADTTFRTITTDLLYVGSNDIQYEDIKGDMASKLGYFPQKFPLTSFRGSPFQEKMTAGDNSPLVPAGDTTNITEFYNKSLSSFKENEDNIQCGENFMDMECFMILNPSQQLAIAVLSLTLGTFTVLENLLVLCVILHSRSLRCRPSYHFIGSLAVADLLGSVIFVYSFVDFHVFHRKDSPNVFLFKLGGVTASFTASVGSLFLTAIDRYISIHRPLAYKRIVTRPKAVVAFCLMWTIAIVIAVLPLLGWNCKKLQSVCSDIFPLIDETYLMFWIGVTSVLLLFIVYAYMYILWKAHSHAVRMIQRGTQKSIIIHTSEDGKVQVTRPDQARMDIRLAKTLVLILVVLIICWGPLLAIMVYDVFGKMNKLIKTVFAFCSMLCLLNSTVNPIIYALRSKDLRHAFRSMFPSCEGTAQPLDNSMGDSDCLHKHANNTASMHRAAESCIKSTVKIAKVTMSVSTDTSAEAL
T2 sequence (P21554 whole entry): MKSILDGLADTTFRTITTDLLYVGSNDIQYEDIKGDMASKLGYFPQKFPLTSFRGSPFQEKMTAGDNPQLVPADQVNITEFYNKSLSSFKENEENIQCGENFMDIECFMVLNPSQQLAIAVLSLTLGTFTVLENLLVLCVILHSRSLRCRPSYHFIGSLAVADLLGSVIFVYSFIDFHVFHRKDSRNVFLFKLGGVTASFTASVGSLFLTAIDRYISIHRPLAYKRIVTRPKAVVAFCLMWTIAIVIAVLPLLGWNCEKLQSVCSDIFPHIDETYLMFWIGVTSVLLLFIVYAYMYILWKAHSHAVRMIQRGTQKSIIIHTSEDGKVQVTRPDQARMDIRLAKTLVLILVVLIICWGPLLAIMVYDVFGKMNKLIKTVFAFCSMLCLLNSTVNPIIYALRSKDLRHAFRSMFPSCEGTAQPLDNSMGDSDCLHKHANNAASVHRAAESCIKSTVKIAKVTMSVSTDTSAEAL
T1 sequence (P34972 whole entry): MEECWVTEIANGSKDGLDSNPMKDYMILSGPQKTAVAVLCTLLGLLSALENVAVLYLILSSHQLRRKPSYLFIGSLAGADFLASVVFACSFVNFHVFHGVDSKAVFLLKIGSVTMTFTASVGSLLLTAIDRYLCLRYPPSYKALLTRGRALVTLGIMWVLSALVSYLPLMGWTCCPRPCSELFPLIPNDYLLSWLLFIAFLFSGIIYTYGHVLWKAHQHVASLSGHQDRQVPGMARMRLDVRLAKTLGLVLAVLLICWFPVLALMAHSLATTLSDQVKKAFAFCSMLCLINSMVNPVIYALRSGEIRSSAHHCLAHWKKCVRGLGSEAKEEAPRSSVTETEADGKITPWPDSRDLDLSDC

| Structure (SMILES) | IC50 (Cannabinoid receptor 2 [1]) | Emax (Cannabinoid receptor 2 [2]) | inhibition (Cannabinoid receptor 2 [3]) | inhibition (INH) (Cannabinoid receptor 1 [4]) | other results |
| --- | --- | --- | --- | --- | --- |
| COc1ccc(-c2cccc(N3CCCC3)n2)cc1NC(=O)Nc1ccc(Cl)cc1 | > 10 µM | < 10% | < 50% | Active | – |
| O=C(Nc1ccc(Cl)cc1)Nc1ccc(-c2cccc(Cl)c2)s1 | > 10 µM | < 10% | < 50% | Active | – |
| CS(=O)(=O)c1cccc(-c2ccc(NC(=O)Nc3ccc(Cl)cc3)s2)c1 | > 10 µM | < 10% | < 50% | Active | – |
| O=C(Nc1ccc(Cl)cc1)Nc1ccc(-c2cccc(F)c2)s1 | > 10 µM | < 10% | < 50% | Active | – |
| O=C(Nc1ccc(Cl)cc1)N[C@H]1C[C@H]1c1ccccc1 (relative stereo) | > 10 µM | < 10% | < 50% | Active | Emax (Cannabinoid receptor 1 [5]): < 30% |
| Cc1cccc(-c2ccc(NC(=O)Nc3ccc(Cl)cc3)s2)c1 | > 10 µM | < 10% | < 50% | Active | – |
| COc1ccc(-c2ccc(NC(=O)Nc3ccc(Cl)cc3)s2)cc1 | > 10 µM | < 10% | < 50% | Active | – |
| O=C(Nc1ccc(Cl)cc1)Nc1cc(-c2ccccc2)ccn1 | > 10 µM | < 10% | < 50% | Active | IC50 (Cannabinoid receptor 1 [6]): 0.156 µM; IC50 (Cannabinoid receptor 1 [7]): > 10 µM; IC50 (Cannabinoid receptor 1 [8]): > 10 µM |
| O=C(Nc1ccc(Cl)cc1)Nc1ccc(-c2ccc(F)cc2)s1 | > 10 µM | < 10% | < 50% | Active | – |
| O=C(Nc1ccc(Cl)cc1)Nc1cccc(-c2ccc(F)cc2)c1 | – | – | – | – | half-life ([9]; liver microsomes): > 300 min |
| O=C(Nc1ccc(Cl)cc1)Nc1ccc(-c2ccc(F)cc2F)s1 | > 10 µM | < 10% | < 50% | Active | – |
| COc1cccc(-c2ccc(NC(=O)Nc3ccc(Cl)cc3)s2)c1 | > 10 µM | < 10% | < 50% | Active | – |
| O=C(Nc1ccc(Cl)cc1)Nc1cncc(-c2ccccc2)c1 | > 10 µM | < 10% | < 50% | Active | IC50 (Cannabinoid receptor 1 [6]): 0.292 µM; IC50 (Cannabinoid receptor 1 [7]): > 10 µM |
| O=C(Nc1ccc(Cl)cc1)Nc1cc(-c2ccccc2)cs1 | > 10 µM | < 10% | < 50% | Active | IC50 (Cannabinoid receptor 1 [8]): 0.776 µM |
| O=C(Nc1ccc(Cl)cc1)Nc1ccc(-c2ccccc2Cl)s1 | > 10 µM | < 10% | < 50% | Active | – |
| O=C(Nc1ccc(Cl)cc1)Nc1cccc(-c2cccc(N3CCCC3)n2)c1 | > 10 µM | – | < 50% | Active | IC50 (Cannabinoid receptor 1 [10]): 0.115 µM; t1/2 ([9]; microsomes): 13 min; IC50 (Cannabinoid receptor 1 [8]): 0.288 µM; Emax (Cannabinoid receptor 1 [5]): < 30%; pIC50 (Cannabinoid receptor 1 [11]): 6.91; half-life [12]: 13.4 min; microsomal CLint at […] [13]: 114 µL/min/mg; solubility kinetic at 2 h, 400 µM [14]: < 0.5 µM; Papp [15]: 2.6 ×10⁻⁶ cm/s; Papp [16]: 2.2 ×10⁻⁶ cm/s |

| Structure (SMILES) | IC50 (Cannabinoid receptor 2 [1]) | Emax (Cannabinoid receptor 2 [2]) | inhibition (Cannabinoid receptor 2 [3]) | inhibition (INH) (Cannabinoid receptor 1 [4]) | other results |
| --- | --- | --- | --- | --- | --- |
| O=C(Nc1ccc(Cl)cc1)Nc1cccc(-c2ccccc2)n1 | > 10 µM | < 10% | < 50% | Active | IC50 (Cannabinoid receptor 1 [6]): 3.53 µM; IC50 (Cannabinoid receptor 1 [7]): > 10 µM |
| O=C(Nc1ccc(Cl)cc1)Nc1ccnc(-c2ccccc2)c1 | > 10 µM | < 10% | < 50% | Active | IC50 (Cannabinoid receptor 1 [6]): 0.233 µM; IC50 (Cannabinoid receptor 1 [7]): 2.77 µM |
| COC(=O)c1cccc(-c2ccc(NC(=O)Nc3ccc(Cl)cc3)s2)c1 | > 10 µM | < 10% | < 50% | Active | IC50 (Cannabinoid receptor 1 [7]): 2.35 µM |
| O=C(Nc1ccc(Cl)cc1)Nc1ccc(-c2ccc(Cl)c(Cl)c2)s1 | > 10 µM | < 10% | < 50% | Active | – |
| O=C(Nc1ccc(Cl)cc1)Nc1ccc(-c2ccc(Cl)cc2)s1 | > 10 µM | < 10% | < 50% | Active | – |
| O=C(Nc1ccc(Cl)cc1)N[C@@H]1CCCN(c2ccccc2)C1 | > 10 µM | < 10% | < 50% | Active | IC50 (Cannabinoid receptor 1 [6]): 3.88 µM; IC50 (Cannabinoid receptor 1 [7]): > 10 µM |
| O=C(Nc1ccc(Cl)cc1)Nc1ncc(-c2ccccc2)s1 | > 10 µM | < 10% | < 50% | Active | – |
| COc1ccccc1-c1ccc(NC(=O)Nc2ccc(Cl)cc2)s1 | > 10 µM | < 10% | < 50% | Active | – |
| O=C(Nc1ccc(Cl)cc1)Nc1ccc(-c2cc(Cl)cc(Cl)c2)s1 | > 10 µM | < 10% | < 50% | Active | – |
| CC(=O)c1cccc(-c2ccc(NC(=O)Nc3ccc(Cl)cc3)s2)c1 | > 10 µM | < 10% | < 50% | Active | – |
| O=C(Nc1ccc(Cl)cc1)Nc1ccc(-c2cccnc2)s1 | > 10 µM | < 10% | < 50% | Active | – |
| O=C(Nc1ccc(Cl)cc1)N[C@H]1C[C@@H]1c1ccccc1 (relative stereo) | > 10 µM | < 10% | < 50% | Active | Emax (Cannabinoid receptor 1 [5]): < 30% |
| O=C(Nc1ccc(Cl)cc1)Nc1csc(-c2ccccc2)c1 | > 10 µM | < 10% | < 50% | Active | – |
| O=C(Nc1ccc(Cl)cc1)Nc1cccc(-c2ccc[nH]2)c1 | – | – | – | – | Kd (Cannabinoid receptor 1 [17]): 0.0014 µM |
| CN(C)c1cccc(-c2ccc(NC(=O)Nc3ccc(Cl)cc3)s2)c1 | > 10 µM | < 10% | < 50% | Active | IC50 (Cannabinoid receptor 1 [11]): 2.57 µM |
| O=C(Nc1ccc(Cl)cc1)Nc1ccc(-c2ccncc2)s1 | > 10 µM | < 10% | < 50% | Active | IC50 (Cannabinoid receptor 1 [7]): 0.263 µM |
